Experimental findings from ChEMBL document CHEMBL3272356, “Adriamycin analogs. Periodate oxidation of adriamycin” (J Med Chem, 1976) are described below.

One may read the ΔTm as the shift of the melting midpoint relative to a reference.

Active and inactive are the calls of the source. No cut-off for these calls is given here. Where only a bound is given, the exact number is not on record here.

The test system of data set [1] is Calf thymus DNA. Description: Binding affinity to calf thymus DNA assessed as increase in melting temperature at 1.63 x 10^-5 M by UV spectrophotometric analysis. Format: nucleic-acid assay. To be noted: Bos taurus.
Data set [2] concerns L1210. Description: Inhibition of DNA synthesis in mouse L1210 cells preincubated for 3 hrs followed by [3H]-thymidine addition measured after 1 hr by scintillation spectrometric analysis. To be noted: read-out: ED50 (the source's name). The data set is classed as functional. An outline of the steps: (§1)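 L1210 suspension at 2 × 10^6/ml in 1640 medium with 10% fetal calf serum and 20 mM HEPES, pH 7.2. Drug tested at 100 to 0.100 µM in half-log steps, 3 h at 37° with shaking. Pulse 1 h with 0.5 µCi/ml [3H]thymidine (DNA) or [3H]uridine (RNA). TCA-precipitable counts expressed as % of control; ED50 read from the points bracketing 50%, with the bracketing assays repeated.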

For data set [3], the system named is L1210. As to the kind of experiment: Inhibition of RNA synthesis in mouse L1210 cells preincubated for 3 hrs followed by [3H]-uridine addition measured after 1 hr by scintillation spectrometric analysis. To be noted: read-out: ED50 (the source's name). The data set is classed as functional. The method, boiled down:
as §1

Data set [4] deals with P388. Description: Antitumor activity against mouse P388 cells allografted in mouse assessed as increase in survival time at 50 mg/kg, ip qd administered for 9 days relative to control. As to conditions: route intraperitoneal. Format: functional.
In data set [5] the test system is P388. As to the kind of experiment: Antitumor activity against mouse P388 cells allografted in mouse assessed as increase in survival time at 25 mg/kg, ip qd administered for 9 days relative to control. The data set is classed as functional. To be noted: route intraperitoneal.
The subject of data set [6] is P388. Description: Antitumor activity against mouse P388 cells allografted in mouse assessed as increase in survival time at 12.5 mg/kg, ip qd administered for 9 days relative to control. Format: functional. To be noted: route intraperitoneal.
Data set [7] relates to P388. Description: Antitumor activity against mouse P388 cells allografted in mouse assessed as increase in survival time at 6.25 mg/kg, ip qd administered for 9 days relative to control. The data set is classed as functional. To be noted: route intraperitoneal.
The subject of data set [8] is P388. As to the kind of experiment: Antitumor activity against mouse P388 cells allografted in mouse assessed as increase in survival time at 3.12 mg/kg, ip qd administered for 9 days relative to control. Format: functional. As to conditions: route intraperitoneal.
In data set [9] the test system is P388. Description: Antitumor activity against mouse P388 cells allografted in mouse assessed as increase in survival time at 1.56 mg/kg, ip qd administered for 9 days relative to control. The data set is classed as functional. To be noted: route intraperitoneal.
The test system of data set [10] is P388. As to the kind of experiment: Antitumor activity against mouse P388 cells allografted in mouse assessed as increase in survival time at 75 mg/kg, ip qd administered for 9 days relative to control. As to conditions: route intraperitoneal. Format: functional.
For data set [11], the system named is Mus musculus. As to the kind of experiment: Acute toxicity in mouse allografted with mouse P388 cells assessed as survival less than 5 days at 1.56 to 75 mg/kg, ip qd. Set-up: dose 1.56-75 mg/kg, route intraperitoneal. To be noted: in vivo, 120 h. The data set is classed as organism-based. The method, boiled down:
(§2)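 BDF or CDF mice were implanted ip with 10^6 P-388 lymphocytic leukemia cells on day 0 and dosed ip on days 1-9. Acute toxic drug deaths were scored as survival of less than 5 days after the start of treatment. Testing was done by the NCI Drug Research and Development Program.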

For data set [12], the system named is Calf thymus DNA. As to the kind of experiment: Binding affinity to calf thymus DNA assessed as bathochromatic shift at 1:1 to 16:1 compound to DNA ratio by UV-visible spectra analysis. Format: nucleic-acid assay. To be noted: Bos taurus. An outline of the steps:
(§3)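 Calf thymus DNA stock sonicated on ice to limit precipitation of the complex. DNA concentration was taken from the supplier's phosphorus content. UV-visible spectra were recorded.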

The test system of data set [13] is Calf thymus DNA. As to the kind of experiment: Binding affinity to calf thymus DNA assessed as decrease in absorptivity of visible maxima of compound at 1:1 to 16:1 compound to DNA ratio by UV-visible spectra analysis. The data set is classed as nucleic-acid assay. To be noted: Bos taurus. The method, boiled down: as §3
Data set [14] relates to L1210. As to the kind of experiment: Inhibition of DNA synthesis in mouse L1210 cells at < 100 uM preincubated for 3 hrs followed by [3H]-thymidine addition measured after 1 hr by scintillation spectrometric analysis. The data set is classed as functional, cell-based. The method, boiled down: as §1
The test system of data set [15] is L1210. Description: Inhibition of RNA synthesis in mouse L1210 cells at < 100 uM preincubated for 3 hrs followed by [3H]-uridine addition measured after 1 hr by scintillation spectrometric analysis. The data set is classed as functional, cell-based. An outline of the steps:
as §1

For data set [16], the system named is Calf thymus DNA. Description: Binding affinity to calf thymus DNA assessed as increase in melting temperature at 2 x 10^-5 M by UV spectrophotometric analysis. Format: nucleic-acid assay. As to conditions: Bos taurus.
The test system of data set [17] is P388. As to the kind of experiment: Antitumor activity against mouse P388 cells allografted in mouse assessed as change in survival time at 4 mg/kg, ip qd administered for 9 days relative to control. The data set is classed as functional. As to conditions: route intraperitoneal.
For data set [18], the system named is P388. As to the kind of experiment: Antitumor activity against mouse P388 cells allografted in mouse assessed as increase in survival time at 2 mg/kg, ip qd administered for 9 days relative to control. Format: functional. As to conditions: route intraperitoneal.
Data set [19] concerns P388. As to the kind of experiment: Antitumor activity against mouse P388 cells allografted in mouse assessed as increase in survival time at 1 mg/kg, ip qd administered for 9 days relative to control. Format: functional. To be noted: route intraperitoneal.
Data set [20] has as its system P388. As to the kind of experiment: Antitumor activity against mouse P388 cells allografted in mouse assessed as increase in survival time at 0.5 mg/kg, ip qd administered for 9 days relative to control. Format: functional. As to conditions: route intraperitoneal.
In data set [21] the test system is P388. As to the kind of experiment: Antitumor activity against mouse P388 cells allografted in mouse assessed as increase in survival time at 0.25 mg/kg, ip qd administered for 9 days relative to control. Format: functional. As to conditions: route intraperitoneal.
In data set [22] the test system is P388. Description: Antitumor activity against mouse P388 cells allografted in mouse assessed as increase in survival time at 0.12 mg/kg, ip qd administered for 9 days relative to control. The data set is classed as functional. To be noted: route intraperitoneal.
The subject of data set [23] is P388. Description: Antitumor activity against mouse P388 cells allografted in mouse assessed as increase in survival time at 0.06 mg/kg, ip qd administered for 9 days relative to control. The data set is classed as functional. To be noted: route intraperitoneal.
In data set [24] the test system is Mus musculus. As to the kind of experiment: Acute toxicity in mouse allografted with mouse P388 cells assessed as survival less than 5 days at 0.06 to 4 mg/kg, ip qd. Format: organism-based. More on the design: dose 0.06-4 mg/kg, route intraperitoneal. As to conditions: in vivo, 120 h. The method, boiled down: as §2
Data set [25] deals with Calf thymus DNA. As to the kind of experiment: Binding affinity to calf thymus DNA assessed as increase in melting temperature at 1.54 x 10^-5 M by UV spectrophotometric analysis. The data set is classed as nucleic-acid assay. As to conditions: Bos taurus.
The test system of data set [26] is Mus musculus. As to the kind of experiment: Acute toxicity in mouse allografted with mouse P388 cells assessed as survival less than 5 days at 1.56 to 50 mg/kg, ip qd. Format: organism-based. More on the design: dose 1.56-50 mg/kg, route intraperitoneal. To be noted: in vivo, 120 h. An outline of the steps: as §2
Data set [27] has as its system Calf thymus DNA. Description: Binding affinity to calf thymus DNA assessed as increase in melting temperature at 2.1 x 10^-5 M by UV spectrophotometric analysis. To be noted: Bos taurus. The data set is classed as nucleic-acid assay.

Consider `COC(=O)[C@]1(O)Cc2c(O)c3c(c(O)c2[C@@H](O[C@H]2C[C@H](N)[C@H](O)[C@H](C)O2)C1)C(=O)c1c(OC)cccc1C3=O.Cl`, for which the ΔTm in data set [1] was determined as 12.6 °C. The EC50 was 2000 nM in data set [2] and 900 nM in [3]. Moreover, the T/C in [4] was found to be 125; in [5], 115; in data set [6] it was 112; in data set [7], 108; in [8] it was 103; in data set [9] it was 107. Also, in data set [10], the T/C is listed as 141. Also, the Activity entry in [11] is reported as “Non-toxic”. Besides, the result in [12] and in data set [13] was Active.

With `COc1cccc2c1C(=O)c1c(O)c3c(c(O)c1C2=O)C[C@@](O)(C(=O)O)C[C@@H]3O`, the inhibition entry in data set [14] and in data set [15] was “inactive” in each case.

Consider `COC(=O)[C@]1(O)Cc2c(O)c3c(c(O)c2[C@@H](O)C1)C(=O)c1c(OC)cccc1C3=O`, for which the inhibition result in data set [14] and in [15] was “inactive” throughout.

Consider `COc1cccc2c1C(=O)c1c(O)c3c(c(O)c1C2=O)C[C@@](O)(C(C)=O)C[C@@H]3O[C@H]1C[C@H](N)[C@H](O)[C@H](C)O1` [DAUNORUBICIN], for which, in data set [16], the ΔTm was 16.8 °C. In addition, the EC50 in data set [2] and in data set [3] was 300 nM each time. For the same compound, the T/C came to 96 in data set [17]; 150 in data set [18]; 157 in [19]; 150 in [20]; 142 in data set [21]; 130 in [22]. In addition, the T/C in data set [23] worked out at 112. Moreover, the Activity entry in data set [24] was “Non-toxic”. The result in data set [12] and in data set [13] was Active.

`COc1cccc2c1C(=O)c1c(O)c3c(c(O)c1C2=O)C[C@@](O)(C(=O)O)C[C@@H]3O[C@H]1C[C@H](N)[C@H](O)[C@H](C)O1.Cl`: the ΔTm in data set [25] amounted to 2.6 °C. For the same compound, the values for the EC50 in [2] and in data set [3] were > 100000 nM and 65000 nM, respectively. Moreover, the T/C is recorded as 151 in data set [4]; 163 in data set [5]; 151 in [6]; 142 in [7]; 107 in data set [8]; 100 in [9]. The Activity result in [26] is listed as “Non-toxic”. Moreover, the outcome in [12] and in data set [13] was Active.

Take `COc1cccc2c1C(=O)c1c(O)c3c(c(O)c1C2=O)C[C@@](O)(C(=O)CO)C[C@@H]3O[C@H]1C[C@H](N)[C@H](O)[C@H](C)O1` [DOXORUBICIN]: the ΔTm in data set [27] was determined as 17.8 °C. Further, the EC50 in [2] was determined as 800 nM; in [3], 900 nM. For the same compound, the T/C in [17] stood at 71; in data set [19], 212; in data set [20], 182; in [21] it was 162; in data set [22] it was 156; in data set [23], 139. Besides, in data set [24], the Activity entry is “Non-toxic”. Moreover, the result in [12] and in data set [13] was Active.
